The record followed here is ChEMBL document CHEMBL4325828, “The Design, Synthesis, and Characterizations of Spore Germination Inhibitors Effective against an Epidemic Strain of Clostridium difficile” (J Med Chem, 2018).

The structures appear in SMILES notation.

Test [1] has as its system Clostridioides difficile. The test can be described thus: Antibacterial activity against Clostridium difficile R20291 assessed as inhibition of spore germination by measuring heat activated spore germination levels at 125 uM in presence of 6 mM taurocholate and 12 mM glycine measured every minute for 2 hrs by standard optical density assay relative to control. In kind it is functional. On the set-up: scale not given: the % may be the effect or the level left. Summed up:
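R20291 spores were screened at a single 125 µM concentration, with germination followed as the fall in absorbance at 580 nm. Compounds not soluble at 125 µM by visual inspection were discarded. Inhibition is relative to untreated spore samples.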

The test system of test [2] is Clostridioides difficile. The test can be described thus: Antibacterial activity against Clostridium difficile R20291 assessed as inhibition of spore germination in presence of 6 mM taurocholate and 12 mM glycine measured every minute for 2 hrs by standard optical density assay. In kind it is functional, organism-based. The essentials: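 IC50 was determined on R20291 spores across a range of compound concentrations in sodium phosphate medium with 6 mM taurocholate and 12 mM glycine. Germination was read as the decrease in absorbance at 580 nm.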

Test [3] concerns Clostridioides difficile. Briefly: Antibacterial activity against Clostridium difficile R20291 assessed as inhibition of spore germination in complex BHIS media containing 6 mM taurocholate measured every minute for 2 hrs by standard optical density assay. Format: functional, organism-based. Summed up:
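IC50 was determined on R20291 spores across multiple compound concentrations in complex BHIS medium supplemented with 6 mM taurocholate. Germination was monitored as the decline in absorbance at 580 nm.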

The test system of test [4] is Clostridioides difficile. The test can be described thus: Potency index, ratio of IC50 for chenodeoxycholate to IC50 for test compound for inhibition of spore germination in Clostridium difficile R20291 in presence of 6 mM taurocholate and 12 mM glycine measured every minute for 2 hrs by standard optical density assay. Format: functional.

As to `C#CCNC(=O)CC[C@@H](C)[C@H]1CC[C@H]2[C@@H]3[C@H](O)C[C@@H]4C[C@H](O)CC[C@]4(C)[C@H]3C[C@H](O)[C@]12C`, the Activity with Clostridioides difficile [1] was 59%. In the test with Clostridioides difficile [2], the IC50 came to 137 µM.

`C[C@H](CCC(=O)Nc1cccc(S(=O)(=O)O)c1)[C@H]1CC[C@H]2[C@@H]3[C@H](O)C[C@@H]4C[C@H](O)CC[C@]4(C)[C@H]3C[C@H](O)[C@]12C`: the Activity in the test with Clostridioides difficile [1] was 102%.

On to `C[C@H](CCC(=O)Nc1ccc(NC(=O)OC(C)(C)C)cc1)[C@H]1CC[C@H]2[C@@H]3[C@H](O)C[C@@H]4C[C@H](O)CC[C@]4(C)[C@H]3C[C@H](O)[C@]12C`, for which, in the test on Clostridioides difficile [1], the Activity was determined as 100%.

On to `COc1ccc(NC(=O)CC[C@@H](C)[C@H]2CC[C@H]3[C@@H]4[C@H](O)C[C@@H]5C[C@H](O)CC[C@]5(C)[C@H]4C[C@H](O)[C@]23C)c(OC)c1`, for which the Activity with Clostridioides difficile [1] is listed as 93%.

In the case of `C[C@H](CCC(=O)NCC1CC1)[C@H]1CC[C@H]2[C@@H]3[C@H](O)C[C@@H]4C[C@H](O)CC[C@]4(C)[C@H]3C[C@H](O)[C@]12C`, in the test on Clostridioides difficile [1], the Activity was determined as 15%. For the same compound, the IC50 in the test with Clostridioides difficile [2] turned out to be 24.3 µM.

On to `C[C@H](CCC(=O)Nc1cccc(C(N)=O)c1)[C@H]1CC[C@H]2[C@@H]3[C@H](O)C[C@@H]4C[C@H](O)CC[C@]4(C)[C@H]3C[C@H](O)[C@]12C`, for which the Activity in the test on Clostridioides difficile [1] is on record as 85%.

In the case of `C[C@H](CCC(=O)Nc1cccc(N)c1)[C@H]1CC[C@H]2[C@@H]3[C@H](O)C[C@@H]4C[C@H](O)CC[C@]4(C)[C@H]3C[C@H](O)[C@]12C.Cl`, in the test with Clostridioides difficile [1], the Activity amounted to 59%. The concentration for half-maximal inhibition (IC50) with Clostridioides difficile [2] came to 32 µM.

Consider `Cc1cc(F)ccc1NC(=O)CC[C@@H](C)[C@H]1CC[C@H]2[C@@H]3[C@H](O)C[C@@H]4C[C@H](O)CC[C@]4(C)[C@H]3C[C@H](O)[C@]12C`, for which the Activity in the test with Clostridioides difficile [1] came out at 37%. Moreover, the IC50 in the test on Clostridioides difficile [2] was 24 µM.

On to `C[C@H](CCC(=O)Nc1ccccc1)[C@H]1CC[C@H]2[C@@H]3[C@H](O)C[C@@H]4C[C@H](O)CC[C@]4(C)[C@H]3C[C@H](O)[C@]12C`, for which the IC50 in the test on Clostridioides difficile [3] and with Clostridioides difficile [2] was 1.8 µM each time. Besides, the Activity in the test with Clostridioides difficile [1] is given as 3%. The “Ratio IC50” value in the test with Clostridioides difficile [4] was over 225.

In the case of `C[C@H](CCC(=O)Nc1cccc(NC(=O)OC(C)(C)C)c1)[C@H]1CC[C@H]2[C@@H]3[C@H](O)C[C@@H]4C[C@H](O)CC[C@]4(C)[C@H]3C[C@H](O)[C@]12C`, the Activity with Clostridioides difficile [1] was 89%.

For the compound `COc1cccc(NC(=O)CC[C@@H](C)[C@H]2CC[C@H]3[C@@H]4[C@H](O)C[C@@H]5C[C@H](O)CC[C@]5(C)[C@H]4C[C@H](O)[C@]23C)c1`, in the test with Clostridioides difficile [1], the Activity is on record as 55%. The IC50 in the test on Clostridioides difficile [2] was found to be 78 µM.

With `C[C@H](CCC(=O)Nc1ccc(O)cc1)[C@H]1CC[C@H]2[C@@H]3[C@H](O)C[C@@H]4C[C@H](O)CC[C@]4(C)[C@H]3C[C@H](O)[C@]12C`, the Activity in the test on Clostridioides difficile [1] came to 20%. Besides, the IC50 in the test on Clostridioides difficile [2] is 36 µM.

With `C[C@H](CCC(=O)NC1CCCCC1)[C@H]1CC[C@H]2[C@@H]3[C@H](O)C[C@@H]4C[C@H](O)CC[C@]4(C)[C@H]3C[C@H](O)[C@]12C`, the Activity with Clostridioides difficile [1] amounted to 47%. For the same compound, in the test on Clostridioides difficile [2], the IC50 was 95.4 µM.

With `C[C@H](CCC(=O)Nc1cccc(F)c1)[C@H]1CC[C@H]2[C@@H]3[C@H](O)C[C@@H]4C[C@H](O)CC[C@]4(C)[C@H]3C[C@H](O)[C@]12C`, the Activity in the test with Clostridioides difficile [1] was 8%. Also, the 50% inhibitory concentration (IC50) in the test with Clostridioides difficile [2] came out at 16 µM.

On to `C[C@H](CCC(=O)NC1CC1)[C@H]1CC[C@H]2[C@@H]3[C@H](O)C[C@@H]4C[C@H](O)CC[C@]4(C)[C@H]3C[C@H](O)[C@]12C`, for which the Activity in the test with Clostridioides difficile [1] is recorded as 6%. The concentration for half-maximal inhibition (IC50) in the test on Clostridioides difficile [2] was determined as 25 µM.

With `C[C@H](CCC(=O)Nc1ccncc1)[C@H]1CC[C@H]2[C@@H]3[C@H](O)C[C@@H]4C[C@H](O)CC[C@]4(C)[C@H]3C[C@H](O)[C@]12C`, the Activity with Clostridioides difficile [1] stood at 17%. Further, the IC50 in the test with Clostridioides difficile [2] turned out to be 30.1 µM.

As for `C[C@H](CCC(=O)NC1CCCC1)[C@H]1CC[C@H]2[C@@H]3[C@H](O)C[C@@H]4C[C@H](O)CC[C@]4(C)[C@H]3C[C@H](O)[C@]12C`, in the test on Clostridioides difficile [1], the Activity amounted to 6%. In addition, in the test with Clostridioides difficile [2], the IC50 was determined as 34.1 µM.

Regarding `CCOC(=O)c1cccc(NC(=O)CC[C@@H](C)[C@H]2CC[C@H]3[C@@H]4[C@H](O)C[C@@H]5C[C@H](O)CC[C@]5(C)[C@H]4C[C@H](O)[C@]23C)c1`, in the test on Clostridioides difficile [1], the Activity is recorded as 109%.

As to `Cc1ccc(F)cc1NC(=O)CC[C@@H](C)[C@H]1CC[C@H]2[C@@H]3[C@H](O)C[C@@H]4C[C@H](O)CC[C@]4(C)[C@H]3C[C@H](O)[C@]12C`, the Activity with Clostridioides difficile [1] stood at 9%. Also, the IC50 in the test with Clostridioides difficile [2] amounted to 14 µM.

For `COc1ccccc1NC(=O)CC[C@@H](C)[C@H]1CC[C@H]2[C@@H]3[C@H](O)C[C@@H]4C[C@H](O)CC[C@]4(C)[C@H]3C[C@H](O)[C@]12C`, the Activity with Clostridioides difficile [1] turned out to be 8%. In addition, the IC50 in the test with Clostridioides difficile [2] was found to be 9.8 µM.

As for `CC(C)CNC(=O)CC[C@@H](C)[C@H]1CC[C@H]2[C@@H]3[C@H](O)C[C@@H]4C[C@H](O)CC[C@]4(C)[C@H]3C[C@H](O)[C@]12C`, the Activity in the test with Clostridioides difficile [1] came out at 62%. The IC50 with Clostridioides difficile [2] worked out at 154 µM.

Consider `CCOC(=O)c1ccc(NC(=O)CC[C@@H](C)[C@H]2CC[C@H]3[C@@H]4[C@H](O)C[C@@H]5C[C@H](O)CC[C@]5(C)[C@H]4C[C@H](O)[C@]23C)cc1`, for which the Activity in the test on Clostridioides difficile [1] is 105%.

On to `C[C@H](CCC(=O)NCc1ccccc1[N+](=O)[O-])[C@H]1CC[C@H]2[C@@H]3[C@H](O)C[C@@H]4C[C@H](O)CC[C@]4(C)[C@H]3C[C@H](O)[C@]12C`, for which the Activity in the test with Clostridioides difficile [1] is recorded as 113%. In addition, the IC50 in the test on Clostridioides difficile [2] stood at 225 µM.

Consider `COc1ccc(NC(=O)CC[C@@H](C)[C@H]2CC[C@H]3[C@@H]4[C@H](O)C[C@@H]5C[C@H](O)CC[C@]5(C)[C@H]4C[C@H](O)[C@]23C)cc1`, for which, in the test with Clostridioides difficile [1], the Activity is reported as 79%.
